ChEMBL document CHEMBL3758106, “Antitumor Activity of Americanin A Isolated from the Seeds of Phytolacca americana by Regulating the ATM/ATR Signaling Pathway and the Skp2-p27 Axis in Human Colon Cancer Cells” (J Nat Prod, 2015)
The source made the active and inactive calls. No cut-off for these calls is given here.

Columns and labels:
HCT-116 [1] = experiment: Induction of cell cycle arrest in human HCT116 cells assessed as accumulation at G0/G1 phase at 15 uM after 48 hrs by propidium iodide staining-based flow cytometric analysis in presence of RNase A (reference value: 54.3%); type: functional
HCT-116 [2] = experiment: Induction of cell cycle arrest in human HCT116 cells assessed as accumulation at S phase at 15 uM after 48 hrs by propidium iodide staining-based flow cytometric analysis in presence of RNase A (reference value: 16.2%); type: functional
HCT-116 [3] = experiment: Induction of cell cycle arrest in human HCT116 cells assessed as accumulation at G2/M phase at 15 uM after 48 hrs by propidium iodide staining-based flow cytometric analysis in presence of RNase A (reference value: 19.7%); type: functional
HCT-116 [4] = experiment: Induction of apoptosis in human HCT116 cells assessed as dead cells at 15 uM after 48 hrs by annexin V-FITC/propidium iodide staining-based flow cytometric analysis (reference value: 2%); type: functional
Mus musculus [5] = experiment: Toxicity in nude mouse assessed as change in body weight at 5 to 10 mg/kg, ip administered 3 times per week measured on day 41; type: organism-based; conditions: in vivo
Procedure, shortened: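 Nude mice implanted s.c. in the flank with 2 × 10^6 HCT116 cells. Once tumors reached about 120 mm3, mice were randomized, six per group, to vehicle or compound at 5 or 10 mg/kg ip (200 μL) three times weekly; irinotecan 10 mg/kg ip once weekly as reference. Body weight recorded twice weekly to assess toxicity; study ended day 41.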

[6] = Downregulation of phosphorylated cyclin B1 at Ser147 expression in human HCT116 cells at 7.5 to 30 uM after 24 hrs by Western blot analysis; type: functional, cell-based; conditions: HCT-116
Procedure, shortened: (§1)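 HCT116 cells exposed 24 h in complete medium; lysed in RIPA buffer (pH 8.0), protein by BCA, equal loads run on 8–13% SDS-PAGE, PVDF transfer, blocked in 5% BSA/TBST, primary antibodies overnight at 4 °C, HRP secondaries 2 h RT, ECL detection; β-actin as loading control.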

[7] = Antiproliferative activity against human HCT116 cells assessed as cell viability after 72 hrs by SRB assay; type: functional, cell-based; conditions: HCT-116, 72 h
Procedure, shortened: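 HCT116 cells in 96-well plates exposed 24, 48 or 72 h; TCA fixation, 0.4% SRB staining, dye solubilised in 10 mM Tris pH 10.0, absorbance at 515 nm; viability relative to solvent-treated control.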

[8] = Downregulation of phosphorylated ATR expression in human HCT116 cells at 30 uM after 1 hr by Western blot analysis; type: functional, cell-based; conditions: HCT-116, TDE = time-dependent effect
Procedure, shortened: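 HCT116 cells exposed for 1 h in complete medium; RIPA lysates quantified by BCA, equal protein separated on 8–13% SDS-PAGE, transferred to PVDF, probed with primary antibodies overnight at 4 °C and HRP secondaries, chemiluminescence read-out.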

[9] = Upregulation of MDM2 expression in human HCT116 cells at 7.5 to 30 uM after 24 hrs by Western blot analysis; type: functional, cell-based; conditions: HCT-116
[10] = Decrease in SCF E3 expression in human HCT116 cells at 7.5 to 30 uM after 24 hrs by western blot analysis; type: functional, cell-based; conditions: HCT-116; procedure, shortened: as §1
SW480 = experiment: Antiproliferative activity against human SW480 cells after 24 to 72 hrs by SRB assay; type: functional, cell-based
Procedure, shortened: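 Cells grown in 96-well plates (RPMI 1640; MRC-5 in MEM, 10% FBS, antibiotics) with compound […]; fixed in 10% TCA 30 min at 4 °C, stained 0.4% SRB in 1% acetic acid 1 h, dye dissolved in 10 mM Tris pH 10.0, A515 read; viability as % of solvent control, IC50 by nonlinear regression; mean of three independent experiments.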

Mus musculus [11] = experiment: Upregulation of p21 in human HCT116 cells xenografted in nude mouse at 5 to 10 mg/kg, ip administered 3 times per week measured on day 41 by Western blot analysis; type: functional, organism-based; conditions: HCT-116
Procedure, shortened: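 HCT116 xenografts in nude mice dosed ip at 5 or 10 mg/kg three times weekly to day 41. Portions of the excised frozen tumors were thawed on ice, homogenized in complete lysis buffer, protein quantified by Bradford, and p21, p27 and Skp2 assessed by Western blot with β-actin as internal control.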

Mus musculus [12] = experiment: Downregulation of Skp2 in human HCT116 cells xenografted in nude mouse at 5 to 10 mg/kg, ip administered 3 times per week measured on day 41 by […]; type: functional, organism-based; conditions: HCT-116
Procedure, shortened: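 Formalin-fixed, paraffin-embedded xenograft sections (mice dosed ip three times weekly) probed with antibodies, detected by LSAB/HRP, counterstained with H&E, imaged by inverted phase-contrast microscopy.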

HCT-116 [13] = experiment: Induction of cell cycle arrest in human HCT116 cells assessed as accumulation at sub-G1 phase at 7.5 uM after 24 hrs by propidium iodide staining-based flow cytometric analysis in presence of RNase A (reference value: 1.5%); type: functional

Work on `O=C/C=C/c1ccc2c(c1)O[C@@H](CO)[C@H](c1ccc(O)c(O)c1)O2` [AMERICANIN A] yielded an Activity (HCT-116 [1]) of 23.4%, an Activity (HCT-116 [2]) of 8.2% and an Activity (HCT-116 [3]) of 20.3%. The Activity (HCT-116 [4]) was 0.4%, the Activity (Mus musculus [5]) was “Non-toxic” and the Activity [6] was “Active”. For the same compound, the IC50 [7] was 8.7 µM, the Activity [8] was “tde” and the Activity [9] was “Active”. The Activity [10] was “Active”, the IC50 (SW480) was 27.4 µM and the Activity (Mus musculus [11]) was “Active”. For the same compound, the Activity (Mus musculus [12]) was “Active” and the Activity (HCT-116 [13]) was 1.9%.
